Most compounds without a hit are left out; they make up all but 3.7% or so of the library.
KCNK3 block: human KCNK3 channel inhibition, primary screen | B-score at 10 µM | 340,000 tested, 0.84% active | O14649 | CHO-KCNK3 thallium flux, FluxOR fluorescence; stronger effect = lower value;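 active = B-score under library mean minus 4 SD, starting fluorescence ratio at most library mean plus 5 SD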;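 also: more negative B-score means stronger inhibition of thallium flux through KCNK3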
KCNQ1 act: human KCNQ1 channel potentiation or activation. P51787. CHO-K1 KCNQ1, thallium flux FluxOR fluorescence; stronger effect = higher value. B-score at 10 µM. 310,000 tested, 0.35% active. AID 2648;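 active = fluorescence ratio B-score, a plate-corrected score, at least three library SD, with initial intensity B-score within 5 SD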
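Test system: CHO-K1 cells stably expressing KCNQ1 / Medium: assay buffer / Also added: depolarizing K+/Tl+ stimulus, K2SO4 and Tl2SO4 each 12.5 mM in 5x stock / Incubation: 90 min dye loading and 20 min compound exposure, both at room temperature / Signal: thallium influx via FluxOR fluorescence, kinetic imaging / Evaluation: B score of baseline-normalized fluorescence ratio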
KCNQ1 inh: inhibitors of human KCNQ1 potassium channel. P51787. CHO-K1 KCNQ1, FluxOR thallium flux fluorescence; stronger effect = higher value. B-score at 10 µM. 310,000 tested, 1.3% active. AID 2642;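 active = compounds whose thallium flux B-score, printed positive for inhibition, exceeds three library SD while starting fluorescence stays within three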;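 also: channel opened by potassium depolarization with thallium stimulus after 20 min compound exposure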
hERG rescue: shields human hERG channel from block by proarrhythmic agents; CHO-hERG, FluxOR thallium flux, dofetilide IC70 present; 310,000 tested, 0.51% active; activation (rescue from dofetilide block), less the hit threshold, % at 10 µM; Q12809;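 active = activation above the mean of controls blocked by dofetilide plus 5 SD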;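 also: thallium influx through hERG after potassium depolarization seen as dye fluorescence rise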
KCNK9 inh: blocks the human KCNK9 two-pore domain potassium channel; B-score at 10 µM; Q9NPC2; 310,000 tested, 1.2% active; HEK293 KCNK9, FluxOR thallium flux fluorescence; stronger effect = lower value; AID 488922;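 active = ratio B-score over 3 SD below the library mean, with starting fluorescence within 5 SD of its mean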;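 also: negative B-score means less thallium flux so channel inhibition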
Target sequence (Q9NPC2 whole entry, looked up, the tested form may be a part): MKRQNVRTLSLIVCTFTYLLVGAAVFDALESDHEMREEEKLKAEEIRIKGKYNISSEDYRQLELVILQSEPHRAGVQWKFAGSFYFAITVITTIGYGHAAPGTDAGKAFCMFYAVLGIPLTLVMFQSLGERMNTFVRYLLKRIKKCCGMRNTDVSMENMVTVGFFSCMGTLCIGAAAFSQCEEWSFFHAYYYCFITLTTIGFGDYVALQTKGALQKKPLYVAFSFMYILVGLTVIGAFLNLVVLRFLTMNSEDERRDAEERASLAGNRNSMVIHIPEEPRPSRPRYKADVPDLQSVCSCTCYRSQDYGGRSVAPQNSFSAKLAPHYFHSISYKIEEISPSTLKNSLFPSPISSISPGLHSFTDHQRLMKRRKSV
Kir21 inh: blocks the mouse Kir2.1 inward-rectifier potassium channel; HEK293-Kir2.1, FluxOR thallium flux fluorescence; stronger effect = lower value; B-score at 10 µM; 310,000 tested, 0.85% active;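 active = fluorescence ratio B-score at or below minus 3 SD of library scores, with starting-brightness B-score within 2 SD, cut at about -4.2 in these data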;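 also: channel flux triggered by added potassium and thallium sulfate stimulus; B-score of peak minus minimum fluorescence over baseline after thallium stimulus; more negative B-score means stronger Kir2.1 block with less thallium influx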
KCNK3 inh conf: human KCNK3 channel inhibition, confirmation assay. ratio percent of control, % at 10 µM. 2,400 tested, 99% active. shares compounds with KCNK3 block. CHO-KCNK3 thallium flux, FluxOR fluorescence; 0% buffer, 100% carvedilol maximal block;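 active = ratio percent of control, averaged over triplicates, above buffer control mean plus 5 SD, cut at about 64% in these data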;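 also: ratio is the fluorescence rise from min to max over baseline after thallium stimulus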
KCNK3 noninduced: counter-screen for KCNK3 inhibitors: effect in non-induced cells | shares compounds with KCNK3 block | non-induced KCNK3 parental cells, FluxOR thallium flux; stronger effect = lower value | thallium flux ratio (lower = more inhibition) at 10 µM | 2,400 tested, 40% active;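 active = thallium flux ratio, averaged over three wells, more than 5 SD below the buffer control mean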;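 also: host cells are CHO cells without KCNK3 induction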
Numbers stand for hits; i = inactive; nt = no result shown.

SMILES | KCNK3 block | KCNQ1 act | KCNQ1 inh | hERG rescue | KCNK9 inh | Kir21 inh | KCNK3 inh conf | KCNK3 noninduced
Cc1ccc2c(Cl)cc(Cl)c(OCC(=O)Nc3cc(S(=O)(=O)N(C)C)ccc3C)c2n1 | -9.1 | i | i | i | i | i | 90 | 0.15
CCN(CC)C(=O)C1CCCN(c2ccc([N+](=O)[O-])cc2/C=N/NC(=O)c2cccc(O)c2)C1 (stereo unspecified) | -14 | i | i | i | i | i | 91 | i
CC(=O)c1ccc(S(=O)(=O)Nc2ccccc2C(=O)NC2CC2)cc1 | i | nt | nt | nt | nt | nt | nt | nt
Cc1nc(CC(C)C)cc(C(=O)N2CCCC(CNS(=O)(=O)c3cccs3)C2)n1 (stereo unspecified) | i | i | i | i | i | i | nt | nt
Cc1ccc(-c2cc(-c3ccc(C)o3)nc(N)c2C#N)cc1 | -10.9 | i | i | i | i | i | 101.3 | i
CC(Sc1nc(N(C)C)nc(N2CCOCC2)n1)C(=O)Nc1ccccc1 (stereo unspecified) | i | i | i | i | i | i | nt | nt
CCOc1ccc(NS(=O)(=O)c2ccc(C(=O)N3CCC3)cc2)cc1 | i | i | i | i | i | i | nt | nt
Cc1ccc(NC(=O)c2cc(C)nc3ccccc23)c(Br)c1 | -10.2 | i | i | i | -7.99 | i | 94.0 | i
O=C(N1CCCC1)C12CC3CCC(CC(C3)C1)C2 | -11.7 | i | i | i | i | i | 85.7 | i
O=[N+]([O-])c1cc(C(F)(F)F)ccc1NCC1CCCO1 (stereo unspecified) | -9.69 | i | i | i | i | i | 70.3 | i
N#CC1=C2N=C(N)c3ccccc3N2C2=C(C(=O)CCC2)C1c1ccccc1F (stereo unspecified) | i | i | i | i | i | i | nt | nt
CCOC(=O)N1CCC(N2Cc3cccc(C(=O)NC(C)c4ccc5c(c4)OCCO5)c3C2=O)CC1 (stereo unspecified) | -13.1 | i | i | i | i | i | 100.7 | i
O=C(CNC(=O)c1ccc2c(c1)OCCO2)N/N=C/c1ccc([N+](=O)[O-])cc1 | i | i | i | i | i | i | nt | nt
O=S(=O)(N1CCCCC1)N1CCN(c2cc(Cl)ccc2Cl)CC1 | -9.2 | i | i | i | i | i | 111 | i
NC(=O)CSc1nc2cc(Cl)ccc2c(=O)n1C1CCCCC1 | -10 | i | i | i | i | i | 95 | i
COc1ccc(NC(=S)Nc2ccccn2)cc1 | i | i | i | i | i | i | nt | nt
Cc1sc(NC(=O)c2ccco2)nc1-c1ccccc1 | i | i | i | i | i | i | nt | nt
O=S(=O)(Nc1ccc2cn[nH]c2c1)c1ccc(Cl)cc1 | i | i | i | i | i | i | nt | nt
CC1CCN(c2ccccc2NC(=O)c2cc3ccccc3o2)CC1 | -9.7 | i | i | i | i | i | 106 | i
COc1ccc(-n2c(-c3ccc(Cl)cc3)c[n+]3c2CCCCC3)cc1 | i | i | i | i | i | i | nt | nt
Oc1ccc(/C=C/c2ccc3cccc(O)c3n2)cc1Br | -10.9 | i | i | i | i | i | 134.7 | 0.124
COc1ccccc1CCNC(=O)C(=O)NCC1CCCN1S(=O)(=O)c1ccccc1 (stereo unspecified) | i | i | i | i | i | i | nt | nt
O=S(Cc1ccc(Br)cc1)Cc1nnc(SCc2ccc(Cl)cc2)n1-c1ccccc1 (stereo unspecified) | -10 | i | i | i | i | i | 98 | i
CCn1c(=NC(=O)c2ccc(N3C(=O)CCC3=O)cc2)sc2c(OC)ccc(OC)c21 | i | i | i | i | i | i | nt | nt
COc1ccc(C(C)=O)cc1COc1ccc(F)cc1 | -9.2 | i | i | i | i | i | 115 | i
Cc1ccc(C(=O)Nc2cccc(NC(=O)c3cccs3)c2)c(C)c1 | -11 | i | i | i | -7 | i | 85 | i
